Most compounds without a hit are left out; they make up all but 5.8% or so of the library.
Pf Dd2 inh = P. falciparum Dd2 growth inhibition. SYBR Green, 72 h; hits give low values. activity change, % at 10 µM. hit rate 2.3% among 94,000. AID 1159554; in the data active means activity change below about -80%; inconclusive means no clear call, values can overlap the other calls
T cruzi growth-1 = inhibitors of T. cruzi proliferation; inhibition, % at 8.34 µM; T. cruzi beta-gal in NIH3T3, GalScreen luminescence, 90 h; AID 624255; hit rate 5.9% among 77,000;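 active means mean inhibition above about 93%, with at least 55% of replicates each passing it, limit read from the data, passing the limit was not always enough; inconclusive means only one of those two conditions holds; inactive means neither condition holds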
KDM4C inh = KDM4C (human) demethylase inhibition | Q9H3R0 | GST-KDM4C 2-372, H3K9me3 peptide, LANCE TR-FRET | inhibition, % at 12.5 µM | hit rate 0.15% among 96,000;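 active means mean replicate inhibition above about 25%, with at least 55% of replicates also reaching it, limit read from the data, passing the limit was not always enough; inconclusive means only one of those two conditions met; inactive means neither condition met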
Target sequence (Q9H3R0 2-372 limits assumed): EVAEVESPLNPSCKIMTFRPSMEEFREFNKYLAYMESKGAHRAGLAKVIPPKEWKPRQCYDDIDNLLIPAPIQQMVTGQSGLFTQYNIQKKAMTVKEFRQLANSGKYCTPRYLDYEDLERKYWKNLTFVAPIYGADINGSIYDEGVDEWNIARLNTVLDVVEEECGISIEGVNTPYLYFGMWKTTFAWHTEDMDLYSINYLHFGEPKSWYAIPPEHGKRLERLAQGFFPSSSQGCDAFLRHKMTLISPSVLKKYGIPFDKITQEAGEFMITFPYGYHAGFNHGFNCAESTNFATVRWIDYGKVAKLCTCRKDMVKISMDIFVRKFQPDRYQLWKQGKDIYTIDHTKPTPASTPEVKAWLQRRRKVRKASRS
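material = GST-tagged GASC-1 (JMJD2C) catalytic fragment, aa 2-372 | amount = enzyme final amount 10 nM | medium = HEPES buffer, pH 7.5, plus ascorbate | also added = H3K9me3 peptide substrate, Fe(II), 2-oxoglutarate | dosing = single dose | times = 30 min demethylation and 1 h detection at room temperature | detection = LANCE TR-FRET | read-out basis = Fall in 671/618 emission ratio as inhibition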
IDH1 R132H inh = IDH1 R132H (human) inhibition. inhibition, % at 10 µM. IDH1 R132H reductase, diaphorase/resazurin fluorescence, 60 min. hit rate 0.18% among 70,000. O75874; in the data active means inhibition above about 34%; inconclusive means no clear call, values can overlap the other calls; inactive means below about 11%;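 further: 0% = DMSO and 100% = no enzyme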
Target sequence (O75874 whole entry R132H): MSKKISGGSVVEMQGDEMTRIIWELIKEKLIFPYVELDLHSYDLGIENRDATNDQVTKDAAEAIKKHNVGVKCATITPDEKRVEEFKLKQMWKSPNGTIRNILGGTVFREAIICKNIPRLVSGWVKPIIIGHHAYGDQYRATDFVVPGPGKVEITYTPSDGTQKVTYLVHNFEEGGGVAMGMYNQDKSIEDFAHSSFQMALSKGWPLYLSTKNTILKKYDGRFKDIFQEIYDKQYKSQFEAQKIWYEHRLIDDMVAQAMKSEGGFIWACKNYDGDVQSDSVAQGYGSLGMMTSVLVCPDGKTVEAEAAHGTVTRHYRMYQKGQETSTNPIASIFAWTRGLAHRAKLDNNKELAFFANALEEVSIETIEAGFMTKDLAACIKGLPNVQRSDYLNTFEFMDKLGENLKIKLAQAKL
T cruzi growth-2 = Trypanosoma cruzi proliferation inhibition | T. cruzi beta-gal in NIH3T3, GalScreen luminescence, 90 h | hit rate 72% among 5,600 | shares compounds with T cruzi growth-1 | inhibition, % at 8.35 µM;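 active means mean replicate inhibition above about 95% and at least 55% of replicates individually reaching it, limit read from the data; inconclusive means only one of the two criteria is met; inactive means neither criterion is met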
T cruzi growth-3 = Trypanosoma cruzi proliferation inhibition. shares compounds with T cruzi growth-1. T. cruzi beta-gal in NIH3T3, GalScreen luminescence, 90 h. inhibition, % at 2.09 µM. hit rate 21% among 5,600. AID 651740;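 active means mean inhibition above about 95%, with at least 55% of replicates also reaching it, limit read from the data; inconclusive means meets just one of the two conditions; inactive means meets neither condition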;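 further: plate controls were neutral control median for no effect and positive control median for full effect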
3T3 cytotox = kills mouse NIH/3T3 fibroblasts; NIH/3T3 viability, CellTiter-Glo ATP luminescence, 90 h; hit rate 14% among 5,600; cytotoxicity (signal decrease), % at 8.35 µM; shares compounds with T cruzi growth-1;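 active means mean signal decrease across replicates above about 35% based on untreated-well scatter, with enough replicates individually passing, limit read from the data; inconclusive means no rule stated though some were filed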;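 further: 0% = median of neutral control wells and 100% = median of positive control wells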
NIH3T3 tox 2 = cytotoxicity in mouse NIH/3T3 fibroblasts | shares compounds with T cruzi growth-1 | NIH/3T3 viability, CellTiter-Glo ATP luminescence, 90 h | inhibition, % at 24.9 µM | hit rate 56% among 5,600;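 active means mean loss of cell viability signal at or above a set limit, and enough replicates individually reaching it; inconclusive means meets only the mean limit or only the replicate share; inactive means meets neither condition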;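 further: 0% = median of neutral control wells and 100% = median of positive control wells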
An asterisk follows results filed as active; ? = inconclusive; . = not tested or not shown.

SMILES	Pf Dd2 inh	T cruzi growth-1	KDM4C inh	IDH1 R132H inh	T cruzi growth-2	T cruzi growth-3	3T3 cytotox	NIH3T3 tox 2
COc1ccc(-c2ccc([C@@H]3[C@H](CO)N4CCCCN(S(=O)(=O)c5cccs5)C[C@@H]34)cc2)cc1	-50.9	91.5	-1.1	.	.	.	.	.
C[C@@H]1CCCCO[C@@H](CN(C)S(=O)(=O)c2ccccc2)[C@H](C)CN([C@@H](C)CO)C(=O)c2cc(NC(=O)Nc3ccc(C(F)(F)F)cc3)ccc2O1	-75.2	109.3*	2.0	.	104.4*	114.6*	13.0	1.2
O=C(Nc1ccccc1F)N1CCCCN2[C@H](CO)[C@H](c3ccc(C#Cc4cccnc4)cc3)[C@@H]2C1	?	107.0*	-0.4	.	109.9*	77.7	43.5*	?
COc1ccccc1NC(=O)COc1ccc(C(=O)Nc2cccc(C(F)(F)F)c2)cc1	.	.	.	-0.1	.	.	.	.
C[C@H]1CN([C@@H](C)CO)C(=O)c2cccc(NC(=O)Nc3ccc(C(F)(F)F)cc3)c2O[C@@H]1CN(C)Cc1ccc(Cl)c(Cl)c1	-25.4	?	-1.0	4.5	97.9*	106.0*	44.6*	105.4*
O=C(O)CCCCCCC(=O)N/N=C/c1cccnc1	.	.	.	0.1	.	.	.	.
CCCC#Cc1ccc([C@@H]2[C@@H](CO)N3CCCCN(Cc4ccncc4)C[C@H]23)cc1	-35.6	108.7*	3.6	.	98.3*	44.8	35.0*	66.8*
COc1ccc(C#Cc2ccc3c(c2)[C@@H]2[C@@H](CCN2C(=O)c2cccc(F)c2)[C@@H](CO)N3)cc1	-59.3	102.2*	-0.6	.	108.1*	83.9	-1.6	25.8*
CO[C@@H](CN(C)S(=O)(=O)c1ccc(Cl)cc1)[C@@H](C)CN(Cc1ccccc1Cl)[C@H](C)CO	-51.6	?	2.7	-0.6	100.5*	-13.0	13.3	99.2*
C[C@@H]1CN([C@H](C)CO)C(=O)c2cc(NC(=O)Nc3ccc(C(F)(F)F)cc3)ccc2O[C@@H](C)CCCCO[C@@H]1CN(C)C(=O)c1ccccc1	-68.5	72.4	0.0	.	.	.	.	.
Cc1cccc(-c2ccc([C@@H]3[C@@H](CO)N4CCCCN(S(=O)(=O)c5cn(C)cn5)C[C@H]34)cc2)c1	8.3	102.1*	-0.1	.	11.1	-15.5	9.4	8.5
O=C(CCCCCC(=O)N/N=C/c1ccc([N+](=O)[O-])c(O)c1)NO	.	.	.	-0.3	.	.	.	.
CC(C)NC(=O)N(C)C[C@H]1Oc2cc(C#Cc3ccc(F)cc3)ccc2S(=O)(=O)N([C@@H](C)CO)C[C@@H]1C	-46.3	83.9	-2.9	7.3	.	.	.	.
C/C=C/c1ccc([C@@H]2[C@@H](CO)N(c3nc(-c4ccccc4)cs3)[C@H]2C#N)cc1	31.4	.	-3.0	.	.	.	.	.
Cc1cccc(N(CC(=O)Nc2ccc(I)cc2C)S(C)(=O)=O)c1	.	.	.	-0.3	.	.	.	.
O=C(CSc1nnc(-c2ccccc2)o1)Nc1cccc(F)c1	.	.	.	-0.1	.	.	.	.
C[C@H](CO)N1C[C@H](C)[C@H](CN(C)Cc2ccc(C(=O)Nc3ccccc3N)cc2)Oc2ccc(NC(=O)Nc3ccccc3)cc2C1=O	-70.3	41.7	0.2	.	.	.	.	.
CSc1nnc(-c2ccccc2NC(=O)c2ccccc2)c(=O)[nH]1	.	.	.	-0.6	.	.	.	.
O=C(C[C@H]1C[C@H]2c3cc(NC(=O)NC4CCCCC4)ccc3O[C@H]2[C@@H](CO)O1)NCc1ccccc1	0.0	97.4*	-2.9	0.2	58.7	9.9	12.9	8.4
Cc1ccccc1NS(=O)(=O)c1cc(C(=O)NCC2CCCO2)ccc1C (stereo unspecified)	.	.	.	-0.9	.	.	.	.
COCC(=O)N1[C@H](C#N)[C@@H](c2ccccc2-c2ccccc2)[C@@H]1CO	2.6	.	-0.7	.	.	.	.	.
C[C@@H]1CN([C@@H](C)CO)C(=O)c2cc(/C=C/c3ccccc3)cnc2O[C@@H]1CN(C)C(=O)Nc1ccccc1F	-29.9	108.8*	0.0	1.7	89.4	36.4	14.5	24.3*
CCC(=O)N(C)C[C@H]1Oc2cc(C#CCC3CCCC3)ccc2S(=O)(=O)N([C@H](C)CO)C[C@H]1C	-59.3	115.6*	-0.2	-0.3	97.5*	55.0	44.1*	103.1*
O=S(=O)(c1cccs1)N1CCCCN2[C@H](C1)[C@H](c1ccc(C3=CCCCC3)cc1)[C@@H]2CO	2.2	119.8*	.	.	108.9*	74.4	4.6	?
COc1ccc(S(=O)(=O)Nc2ccc3c(c2)CC(=O)N([C@H](C)CO)C[C@@H](C)[C@H](CN(C)Cc2ccc(C(F)(F)F)cc2)O3)cc1	8.2	?	-0.1	1.7	101.9*	45.2	5.0	58.8*
SMILES	Pf Dd2 inh	T cruzi growth-1	KDM4C inh	IDH1 R132H inh	T cruzi growth-2	T cruzi growth-3	3T3 cytotox	NIH3T3 tox 2
COc1ccc(-c2ccc([C@H]3[C@@H](C#N)N(C(=O)C4CC4)[C@H]3CO)cc2)cc1	-44.0	105.0*	-1.8	.	83.2	35.5	-8.9	20.1
C[C@H](CO)N1C[C@H](C)[C@@H](CN(C)CC2CCCCC2)OCCCC[C@H](C)Oc2ccc(NC(=O)Nc3ccc(C(F)(F)F)cc3)cc2C1=O	-41.4	84.2	-2.4	.	.	.	.	.
Cc1cc(C(=O)CSc2ncn[nH]2)c(C)n1-c1cc(F)ccc1F	.	.	.	0.7	.	.	.	.
O=C(Nc1ccc(F)cc1)N1CCCCN2[C@@H](CO)[C@H](c3ccc(C#Cc4ccccc4)cc3)[C@@H]2C1	?	123.0*	-1.2	.	98.8*	110.7*	117.4*	104.8*
Cc1ccc([N+](=O)[O-])cc1NC(=O)CSc1nnc(-c2ccncc2)n1-c1ccccc1	.	.	.	0.1	.	.	.	.
C[C@H]1CN([C@@H](C)CO)S(=O)(=O)c2ccc(C#CC(C)(C)O)cc2O[C@H]1CN(C)Cc1ccccc1	-31.7	76.7	.	.	.	.	.	.
COc1ccc(S(=O)(=O)N2C[C@H](O)COC[C@H]3O[C@H](CC(=O)NCc4ccc(Cl)c(Cl)c4)CC[C@@H]32)cc1	8.0	?	13.6	.	84.1	5.0	11.9	43.7*
COc1cccc(S(=O)(=O)N(C)C[C@@H]2Oc3ncc(-c4cccc(C(=O)N(C)C)c4)cc3C(=O)N([C@@H](C)CO)C[C@H]2C)c1	-65.5	7.9	-0.8	-30.7	.	.	.	.
COc1ccccc1C(CCNCc1ccccc1)c1ccco1 (stereo unspecified)	.	.	.	-0.3	.	.	.	.
O=C(Nc1ccccc1C(=O)O)c1cccc(S(=O)(=O)Nc2cccc(Br)c2)c1	.	.	.	-1.4	.	.	.	.
COc1ccc([N+](=O)[O-])cc1NC(=O)CN(C)S(=O)(=O)c1ccc(C)cc1	.	.	.	0.2	.	.	.	.

Compound activity from PubChem.
